Many of the other results were omitted from the sample, so hits are more common in it than they were.
XBP1 UPR activ: adaptive UPR (XBP1) activation; CHO-XBP1 luciferase reporter, IRE1-XBP1 UPR activation, luminescence; percent of tunicamycin response, DMSO as zero; activation, % at 20 µM; actives 0.33% (n = 330,000);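 active = versus positive control, 20 µM dose yields 30% or more activation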;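 note: 100% = tunicamycin at 10 µg/mL and 0% = DMSO only wells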
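Material: CHO cell line with stable XBP1 luciferase reporter; schedule: 16-18 h cell attachment at 37 °C, then 6 h compound exposure; signal: glow luminescence from Steady-Glo reagent; medium: serum-containing F12 medium, 10% FBS; benchmarks: tunicamycin 10 µg/mL and vehicle-only wells; read-out: percent activation relative to tunicamycin reference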
UPR CHOP act: apoptotic UPR (CHOP) activation. CHO-CHOP luciferase reporter, luminescence; percent of tunicamycin response over DMSO baseline. activation, % at 10 µM. actives 0.34% (n = 330,000). AID 449763;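 active = at 10 µM dose, activation of 40% or more, normalized to positive control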;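 note: 100% = tunicamycin at 10 µg/mL and 0% = DMSO alone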
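Evaluation: % reporter activation, DMSO baseline versus tunicamycin full activation; System: CHO-CHOP luciferase reporter cell line; Input: 500 cells/well; Incubation: 6 h compound treatment, 37 °C; Measured by: Steady-Glo luciferase luminescence; Dosing: one dose, 10 µM in 0.5% DMSO; Buffer or medium: F12 medium, 10% FBS; Benchmarks: positive tunicamycin 10 µg/mL, negative DMSO alone.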
CTSL1 counter: counter-screen for PFM18AAP inhibitors: inhibitors of F. hepatica cathepsin L1 | actives 0.49% (n = 300,000) | recombinant F. hepatica cathepsin L1, Z-Leu-Arg-MCA fluorescence | inhibition, % at 5.96 µM;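 active = inhibition above the mean of all tested compounds plus 3 SD, set per screening campaign, cut at about 17% in these data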;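 note: 0% = plate median of test compound wells and 100% = 1 µM Z-Phe-Ala-diazomethylketone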
UCH37 inh: blocks the human deubiquitinase UCH37; inhibition, % (test concentration not listed); purified proteasome/UCH37, Ub-AMC cleavage fluorescence; AID 588478; Q9Y5K5; actives 0.33% (n = 330,000);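 active = mean inhibition over replicate wells above about 20%, limit read from the data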;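 note: 0% = compound-free wells with enzyme and 100% = wells lacking proteasome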
Target sequence (Q9Y5K5 whole entry, looked up): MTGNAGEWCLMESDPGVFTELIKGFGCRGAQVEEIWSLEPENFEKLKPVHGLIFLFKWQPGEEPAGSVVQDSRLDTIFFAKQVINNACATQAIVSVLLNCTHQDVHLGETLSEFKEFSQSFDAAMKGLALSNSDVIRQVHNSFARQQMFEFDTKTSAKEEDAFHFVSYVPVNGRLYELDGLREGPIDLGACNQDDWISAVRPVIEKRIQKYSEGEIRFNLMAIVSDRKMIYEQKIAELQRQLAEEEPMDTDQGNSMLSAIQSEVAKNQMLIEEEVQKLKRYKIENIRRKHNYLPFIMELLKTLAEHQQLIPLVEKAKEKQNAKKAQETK
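System: Proteasome-associated human UCH37 deubiquitinase; Input: 0.15 nM proteasome in added enzyme buffer; Also added: Ub-AMC substrate from 1 µM stock; Incubation: 30 min compound-proteasome preincubation then 25 min substrate reaction, room temperature; Detection: fluorescence, ex 355 nm, em 460 nm; Read-out: % inhibition of Ub-AMC cleavage fluorescence; Benchmarks: no-proteasome and no-compound wells.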
CHOP inhibitor: inhibitors of CHOP induction in ER stress response. CHO-K1 CHOP-promoter luciferase, tunicamycin-induced, 15-18 h. inhibition, % at 10 µM. AID 2732. actives 3.8% (n = 220,000);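 active = compounds that reduced the stress-induced luciferase reporter signal by more than about 70% of percent inhibition, limit read from the data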;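 note: 0% = tunicamycin plus vehicle and 100% = wells without tunicamycin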
UPR CHOP confirm: apoptotic UPR (CHOP) activation, confirmed | shares compounds with UPR CHOP act | activation, % at 10 µM | CHO-CHOP cells, CHOP-luciferase reporter luminescence; percent of tunicamycin response, DMSO as zero | actives 64% (n = 1,000) | AID 463112; in the data active = activation above about 33%;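 note: 0% = DMSO wells and 100% = tunicamycin 10 µg/mL wells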
Active calls of the source: *; i = inactive; x = no result shown.

SMILES	XBP1 UPR activ	UPR CHOP act	CTSL1 counter	UCH37 inh	CHOP inhibitor	UPR CHOP confirm
c1ccc(CSC2=NNC(c3ccccn3)S2)cc1 (stereo unspecified)	9.5	240.3*	0.4	7.3	16.9	312.8*
COc1ccc(/C=C\c2nc(=O)c3ccccc3o2)cc1	6.6	57.1*	x	x	-29.7	120.6*
Cc1ccc(C)n1-n1cnc2sc3c(c2c1=O)CCCCC3	-2.2	-1.1	2.7	-0.6	33.8	x
COc1ccc(C=NNc2nc(-c3cccc(S(=O)(=O)N4CCCC4)c3)cs2)cc1OC	x	x	x	-21.8	x	x
CCOC(=O)C(C#N)=NNc1ccc(S(=O)(=O)N2CCc3ccccc32)cc1	x	x	x	4.9	x	x
COC(=O)C(=Cc1ccc(OCc2ccc([N+](=O)[O-])cc2)c(OC)c1)C(=O)OC	4.0	334.4*	-0.3	3.9	-25.2	106.4*
CC(C)=CCc1c(O)ccc2c1OC(c1ccc(O)c(O)c1)CC2=O (stereo unspecified)	15.2	68.7*	-3.5	0.9	41.2	27.1
COCCN1CSC(=S)N(Cc2ccco2)C1	4.0	90.8*	2.2	1.2	-191.1	53.0*
S=c1[nH]nc(C2CCCCC2)n1N=Cc1c(Cl)cccc1Cl	x	x	x	3.0	x	x
CN(C)C(=O)CSc1cccc2cccnc12	4.1	214.1*	6.8	-96.3	30.3	204.9*
O=C(NN=Cc1ccncc1)c1ccccc1O	x	x	x	6.4	x	x
Cc1cn2nc(N)c3ccccc3c2n1	-2.0	41.1*	-1.9	-121.0	5.7	-0.7
CC1(C)Cc2c(sc(NC(=O)COc3cccc4ccccc34)c2C#N)C(C)(C)N1	25.1	54.0*	-2.1	4.7	16.5	19.1
COc1ccc(C(=O)NN=Cc2cn[nH]c2-c2ccc(OC)cc2OC)cc1	x	x	x	-5.6	x	x
CN(C)C(=S)N=Nc1[nH]c2ccccc2c1O	7.0	465.7*	-1.0	17.6	-127.4	341.1*
Cc1ccc(Nc2cc(C)nn2-c2nc(C)cc(C)n2)cc1	30.1*	78.8*	1.6	3.6	-88.4	5.7
COc1cccc(N=Nc2ccc3cccnc3c2O)c1	4.3	127.2*	0.2	2.7	x	86.4*
Cc1cc(O)c(-c2cc(O)c(C)cc2O)cc1O	-8.0	74.1*	0.6	-191.0	-153.8	135.6*
CC(C)(C)N1CSC(=S)N(Cc2ccccc2)C1	-1.0	85.7*	5.0	4.9	0.6	81.6*
Cc1nn(CC2CC2)c(=O)n1-c1ccccc1	1.1	47.7*	1.0	2.5	8.0	-1.1
Cc1ccc(Cn2c(SCC(=O)NN=Cc3ccc(C)o3)nc3ccccc32)cc1	x	x	x	4.4	x	x
CCCc1cc(=O)n2[nH]c(NCc3ccc(OC)c(OC)c3)nc2n1	-3.6	-1.2	-3.2	2.9	-1.4	x
COC(=O)c1ccc(NC(=O)c2nc(S(=O)(=O)Cc3cccc(C)c3)ncc2Cl)cc1	-10.9	94.9*	-2.2	x	x	26.9
O=C(Nc1cccc(S(=O)(=O)N2CCCCC2)c1)c1ccc([N+](=O)[O-])o1	2.3	54.9*	0.9	5.2	-151.1	38.5*
C=CCn1nc([N+](=O)[O-])nc1Sc1cccc2cccnc12	13.6	168.0*	3.9	-0.2	88.3*	230.4*
SMILES	XBP1 UPR activ	UPR CHOP act	CTSL1 counter	UCH37 inh	CHOP inhibitor	UPR CHOP confirm
S=C1SCN(Cc2cccnc2)CN1Cc1ccccc1	4.2	-1.4	5.9	4.3	-109.0	x
NC(=O)c1ccsc1NC(=O)c1ccc(S(=O)(=O)N2CCCC2)cc1	3.5	2.6	0.1	7.4	34.7	x
COc1ccccc1Cn1c(=S)[nH]c2cc(C(=O)N3CCN(c4ccccc4OC)CC3)ccc2c1=O	-4.9	83.6*	3.1	1.6	x	0.9
CC(=O)N(C)Cc1ccc(C(=O)CCl)cc1	-7.8	94.1*	12.1	6.2	104.7*	2.4
COc1ccc(/C=N/Nc2cc(C)nc(-n3nc(C)cc3C)n2)cc1	8.3	52.2*	1.8	x	61.1	32.7*
COC(=O)[C@@H]1[C@@H](C#N)C2(c3ccccc3-c3ccccc32)N(c2ccc(Cl)cc2)N1C#N	4.2	92.0*	0.6	2.7	82.0*	55.0*
S=C1SCN(Cc2ccccn2)CN1Cc1ccco1	2.0	101.5*	-0.1	2.3	-83.7	50.1*
Cc1ccc(/C=C/c2nc3ccccc3s2)s1	-5.0	-7.5	0.4	-13.2	28.1	x
CC1=C(C)C(=NOC(=O)c2cccc([N+](=O)[O-])c2)C=CC1=O	x	x	x	2.5	x	x
CCOC(=O)C(NC(=O)Nc1ccccc1)(OCC)C(F)(F)F (stereo unspecified)	-3.1	-1.2	-3.5	3.5	-0.5	x
Cc1cc(C)nc(Sc2ncnc(N)c2[N+](=O)[O-])n1	-7.6	94.6*	0.6	13.0	101.7*	9.0
COc1ccc(C(C)=NNS(C)(=O)=O)c(OC)c1	x	x	x	-1.0	x	x
CC(NC(=O)Cn1cc2c(n1)CCCCC2)c1ccccc1 (stereo unspecified)	1.1	1.0	-2.2	4.7	-3.9	x
Cc1ccc(C2=NN(C(=O)CCl)C(c3cccs3)C2)o1 (stereo unspecified)	-4.3	41.4*	17.5*	2.7	84.1*	30.2
CC1Oc2ccccc2C=C1C=NNC(=O)[C@@H](C)NC(=O)OC(C)(C)C (stereo partly specified)	x	x	x	-96.5	x	x
c1ccc(-c2nc(NCc3ccco3)c3ccccc3n2)nc1	5.9	67.1*	4.5	4.6	66.0	8.1
CC(C)CNS(=O)(=O)c1ccc(CCC(=O)Nc2cc(Cl)ccc2Oc2ccccc2)cc1	-2.6	3.8	0.4	5.1	44.9	x
O=C1c2cccc3cccc(c23)C(=O)N1Cc1cccnc1	-1.7	-1.0	-0.6	-48.8	-3.8	x
O=S(=O)(c1ccccc1)N1CCN=C1SCc1ccc(Cl)cc1	0.5	0.9	4.0	4.8	46.3	x
COc1ccc(Nc2nc(N)c([N+](=O)[O-])c(NCCO)n2)cc1	6.2	-0.9	2.4	x	1.4	x
CC(/C=C/c1ccccc1)=NNC(N)=S	x	x	x	11.6	x	x
CC(=NNC(=O)CC1N=C(Cc2ccccc2)NNC1=O)c1cccnc1 (stereo unspecified)	x	x	x	3.8	x	x
O=S(=O)(NN=Cc1cccc(OC2CSC2)c1)c1ccccc1	x	x	x	3.3	x	x
CC1(C)CC(=O)C(=Cc2cn(-c3ccccc3)nc2-c2ccccc2)C(=O)C1	16.4	89.2*	-3.4	0.3	x	183.7*
CC1(C)C2CC[C@]3(C)C(CC=C4[C@@H]5C[C@@](C)(CO)[C@@H]6C[C@@]5(CC[C@]43C)C(=O)O6)[C@@]2(C)CC[C@@H]1O (stereo partly specified)	0.1	-0.9	0.9	-0.3	x	x
C=CCN1C(=O)C(Cc2ccc(OC)cc2)SC1=NN=Cc1cccs1 (stereo unspecified)	x	x	x	-4.2	x	x
Cc1ccc[n+](-c2[nH]c(=O)sc2C=NNC(=O)c2ccccc2[O-])c1	x	x	x	11.6	x	x
CCOC(=O)c1cc(-c2csc(NN=Cc3ccccc3Cl)n2)on1	x	x	x	-75.9	x	x
CC(C)c1ccc(N2C(=O)CC(Sc3ncn[nH]3)C2=O)cc1 (stereo unspecified)	-0.1	1.6	0.3	2.6	-51.9	x

Compound activity: PubChem, several laboratories
